Tests used:
Assay type in all cases: functional
Rattus norvegicus [1] = test: Percentage change in total triglycerides was determined in vivo in male Sprague-Dawley rats
Outline: (§1)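 Compounds given in the diet to groups of six rats for 8 days, after a 7-day lead-in; dose expressed as mg/kg/day. At termination, rats anesthetized with CO2 and bled from the carotid artery, and serum separated. Values are % change or ratio versus gemfibrozil (set = 1), each relative to an untreated control group; significance P < 0.05.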

Rattus norvegicus [2] = test: Percentage change in total cholesterol was determined in vivo in male Sprague-Dawley rats; outline: as §1
Rattus norvegicus [3] = test: In vivo biological activity against Apo A-I relative to gemfibrozil in male Sprague-Dawley rats; outline: as §1
Rattus norvegicus [4] = test: In vivo biological activity against HDL relative to gemfibrozil in male Sprague-Dawley rats; outline: as §1
Rattus norvegicus [5] = test: Dose administered for testing biological activity in vivo in male Sprague-Dawley rats; outline: as §1

SMILES	Change (Rattus norvegicus [1]) [%]	Change (Rattus norvegicus [2]) [%]	Activity (Rattus norvegicus [3])	Activity (Rattus norvegicus [4])	Dose (Rattus norvegicus [5]) [mg/kg/day]
Cc1ccc(Cl)cc1/N=C(\S)NCC(C)(C)C(N)=O	-49	-3	1.15	0.57	41
Cc1ccc(Cl)cc1/N=C(\S)NCCO	-56	40	1.06	0.61	52
Cc1ccc(Cl)cc1NC(=O)NCC(C)(C)C(=O)O	-21	74	0.32	0.36	73
Cc1ccc(C)c(N/C(S)=N/CC(C)(C)C(=O)O)c1	69	73	0.93	0.54	78
COc1ccc(Cl)cc1/N=C(\S)NCC(C)(C)C(=O)O	-28	9	0.27	0.62	77
Cc1ccc(Cl)cc1/N=C(\S)N1CCCC(C)(C(=O)O)C1 (stereo not given)	15	14	-0.16	0.33	81
Cc1ccc(Cl)cc1/N=C(\S)NCC1(C(=O)O)CCC1	-39	36	0.49	1.19	76
COC(=O)C(C)(C)C/N=C(\S)Nc1cc(Cl)ccc1C	-12	-12	1.81	0.93	74
Cc1ccc(Cl)cc1/N=C(\S)NCC1(C(=O)O)CCCC1	-61	41	0.55	1.09	67
Cc1ccc(Cl)cc1/N=C(\S)NCC1(C(=O)O)CCCCC1	-54	21	0.32	0.73	88
Cc1ccc(C)c(OCCCC(C)(C)C(=O)O)c1 [GEMFIBROZIL]	-43	-23	1	1	46

Source: ChEMBL document CHEMBL1134905, “Thiourea-based gemfibrozil analogues as HDL-elevating agents” (2002)
